Reference: ChEMBL document CHEMBL4229424, “Design, synthesis and anticancer evaluation of acridine hydroxamic acid derivatives as dual Topo and HDAC inhibitors” (Bioorg Med Chem, 2018)
Calls of active or inactive are those of the source. No cut-off for these calls is given here.

Experiments:
[1] = tested on: MDA-MB-231; assay: Antiproliferative activity against human MDA-MB-231 cells after 48 hrs by MTT assay; assay type: functional, cell-based; conditions: MDA-MB-231, 48 h
Method in brief: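 Cells seeded at 5-10 × 10^3 per well and left 12 h at 37 °C, then given a range of concentrations (DMSO as blank) for 48 h. MTT (5 mg/mL) added for 4 h, formazan dissolved in DMSO, absorbance read at 490 nm. IC50 taken from dose-response curves of at least three independent experiments, mean ± SD.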

[2] = biological target: Histone deacetylase 1 (Homo sapiens, UniProt Q13547); assay: Inhibition of HDAC1 (unknown origin) using Ac-peptide as substrate pretreated for 15 mins followed by substrate addition and measured after 1 hr by fluorescence assay
Chain of Histone deacetylase 1 (Q13547 whole entry): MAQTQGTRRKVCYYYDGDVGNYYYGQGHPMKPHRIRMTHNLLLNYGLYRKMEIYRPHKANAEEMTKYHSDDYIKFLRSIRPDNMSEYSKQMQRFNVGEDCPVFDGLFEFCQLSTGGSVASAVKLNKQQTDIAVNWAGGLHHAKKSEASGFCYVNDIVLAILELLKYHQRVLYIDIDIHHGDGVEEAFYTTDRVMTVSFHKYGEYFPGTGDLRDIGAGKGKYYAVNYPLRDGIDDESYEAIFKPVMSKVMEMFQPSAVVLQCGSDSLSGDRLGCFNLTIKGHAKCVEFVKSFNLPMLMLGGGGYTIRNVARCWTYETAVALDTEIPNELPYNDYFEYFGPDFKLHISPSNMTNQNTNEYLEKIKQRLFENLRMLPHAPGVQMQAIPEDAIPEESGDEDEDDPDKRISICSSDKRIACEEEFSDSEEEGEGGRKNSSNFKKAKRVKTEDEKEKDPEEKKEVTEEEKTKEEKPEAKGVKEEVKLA

[3] = biological target: T1, Protein deacetylase HDAC6 (Homo sapiens, UniProt Q9UBN7); assay: Inhibition of HDAC6 (unknown origin) using Ac-peptide as substrate pretreated for 15 mins followed by substrate addition and measured after 1 hr by fluorescence assay
T1 sequence (Q9UBN7 whole entry): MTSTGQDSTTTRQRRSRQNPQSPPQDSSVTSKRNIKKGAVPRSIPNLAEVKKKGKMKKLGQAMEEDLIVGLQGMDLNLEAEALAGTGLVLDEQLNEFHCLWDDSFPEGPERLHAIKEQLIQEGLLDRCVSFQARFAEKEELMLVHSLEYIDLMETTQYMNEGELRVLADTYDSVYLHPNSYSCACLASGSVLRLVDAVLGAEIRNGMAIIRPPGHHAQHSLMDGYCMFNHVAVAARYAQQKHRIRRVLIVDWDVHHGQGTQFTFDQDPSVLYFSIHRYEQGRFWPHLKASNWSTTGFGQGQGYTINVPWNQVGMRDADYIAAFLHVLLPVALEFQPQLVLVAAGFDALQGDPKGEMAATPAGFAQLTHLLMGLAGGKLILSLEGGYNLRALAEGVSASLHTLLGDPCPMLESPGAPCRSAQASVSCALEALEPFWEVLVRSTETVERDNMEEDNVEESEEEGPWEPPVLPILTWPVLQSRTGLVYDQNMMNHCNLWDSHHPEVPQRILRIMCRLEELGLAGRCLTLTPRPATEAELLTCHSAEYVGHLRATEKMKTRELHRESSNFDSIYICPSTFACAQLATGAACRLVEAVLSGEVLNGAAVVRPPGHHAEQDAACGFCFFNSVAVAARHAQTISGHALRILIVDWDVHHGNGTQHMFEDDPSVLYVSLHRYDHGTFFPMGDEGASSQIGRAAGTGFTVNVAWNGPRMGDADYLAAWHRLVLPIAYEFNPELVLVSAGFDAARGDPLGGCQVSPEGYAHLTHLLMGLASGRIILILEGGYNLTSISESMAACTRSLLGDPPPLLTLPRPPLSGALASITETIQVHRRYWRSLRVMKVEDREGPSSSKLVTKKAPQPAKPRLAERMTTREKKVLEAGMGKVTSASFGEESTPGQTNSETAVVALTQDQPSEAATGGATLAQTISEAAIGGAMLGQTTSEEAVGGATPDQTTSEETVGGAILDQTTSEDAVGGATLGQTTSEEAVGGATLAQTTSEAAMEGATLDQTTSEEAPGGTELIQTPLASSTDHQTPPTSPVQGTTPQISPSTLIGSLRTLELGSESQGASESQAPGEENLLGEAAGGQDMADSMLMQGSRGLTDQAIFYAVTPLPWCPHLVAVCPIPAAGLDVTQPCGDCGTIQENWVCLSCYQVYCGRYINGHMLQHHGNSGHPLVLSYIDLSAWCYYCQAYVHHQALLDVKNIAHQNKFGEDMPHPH

[4] = biological target: DNA topoisomerase 2-alpha (Homo sapiens) (UniProt P11388); assay: Inhibition of human topoisomerase 2alpha expressed in Escherichia coli assessed as reduction in supercoiled pBR322 plasmid DNA relaxation at 50 to 100 uM after 10 to 15 mins by ethidium bromide staining based agarose gel electrophoresis
Chain of DNA topoisomerase 2-alpha (Homo sapiens) (P11388 whole entry): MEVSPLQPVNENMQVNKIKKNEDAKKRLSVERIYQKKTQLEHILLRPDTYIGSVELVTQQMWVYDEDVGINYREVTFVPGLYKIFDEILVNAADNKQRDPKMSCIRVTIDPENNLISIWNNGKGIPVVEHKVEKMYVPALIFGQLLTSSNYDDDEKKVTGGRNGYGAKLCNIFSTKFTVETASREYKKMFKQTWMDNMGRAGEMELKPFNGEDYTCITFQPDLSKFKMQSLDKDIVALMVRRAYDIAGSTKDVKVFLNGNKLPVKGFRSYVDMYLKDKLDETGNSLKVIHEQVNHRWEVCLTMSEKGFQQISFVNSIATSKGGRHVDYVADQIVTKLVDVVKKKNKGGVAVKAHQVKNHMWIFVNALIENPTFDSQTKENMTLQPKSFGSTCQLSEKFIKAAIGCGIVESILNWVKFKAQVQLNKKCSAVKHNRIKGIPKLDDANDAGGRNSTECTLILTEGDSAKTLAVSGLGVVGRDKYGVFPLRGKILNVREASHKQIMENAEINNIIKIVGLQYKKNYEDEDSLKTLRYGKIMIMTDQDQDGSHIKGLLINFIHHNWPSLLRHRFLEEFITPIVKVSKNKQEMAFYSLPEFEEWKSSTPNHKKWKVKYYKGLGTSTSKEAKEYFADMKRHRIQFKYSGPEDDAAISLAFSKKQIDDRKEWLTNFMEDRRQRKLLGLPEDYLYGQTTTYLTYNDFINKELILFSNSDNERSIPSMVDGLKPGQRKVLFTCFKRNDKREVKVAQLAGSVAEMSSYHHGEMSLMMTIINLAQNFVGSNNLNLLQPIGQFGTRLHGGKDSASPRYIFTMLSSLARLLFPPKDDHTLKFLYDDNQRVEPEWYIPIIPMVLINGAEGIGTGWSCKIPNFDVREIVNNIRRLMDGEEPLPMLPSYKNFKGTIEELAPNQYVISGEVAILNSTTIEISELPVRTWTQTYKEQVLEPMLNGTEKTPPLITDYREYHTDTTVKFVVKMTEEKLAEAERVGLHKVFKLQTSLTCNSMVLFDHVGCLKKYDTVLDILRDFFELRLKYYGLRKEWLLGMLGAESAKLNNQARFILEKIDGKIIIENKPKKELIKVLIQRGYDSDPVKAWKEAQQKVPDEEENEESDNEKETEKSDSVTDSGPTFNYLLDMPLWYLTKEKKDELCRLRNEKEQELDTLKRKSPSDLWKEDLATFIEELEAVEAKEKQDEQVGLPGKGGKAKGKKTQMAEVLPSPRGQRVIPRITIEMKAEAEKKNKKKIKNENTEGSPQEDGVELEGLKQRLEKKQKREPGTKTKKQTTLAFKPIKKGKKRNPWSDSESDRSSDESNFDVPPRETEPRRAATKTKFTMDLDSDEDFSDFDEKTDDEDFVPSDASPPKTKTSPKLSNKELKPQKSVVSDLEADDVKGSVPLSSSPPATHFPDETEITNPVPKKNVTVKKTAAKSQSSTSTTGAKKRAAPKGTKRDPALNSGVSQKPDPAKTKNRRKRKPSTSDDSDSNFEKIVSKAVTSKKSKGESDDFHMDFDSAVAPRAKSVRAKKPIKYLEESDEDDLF
Method in brief: (§1)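 Relaxation assay with 500 ng supercoiled pBR322 DNA and 1 unit of human Topo I or Topo II in reaction buffer (20 µL), run at 37 °C for 10-15 min. Reaction stopped with loading buffer, then 1% agarose gel in TAE at 80 V for 0.5 h. Gel stained with ethidium bromide and bands viewed under UV. Camptothecin (Topo I) and m-AMSA (Topo II) served as references.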

[5] = tested on: U-937; assay: Antiproliferative activity against human U937 cells after 48 hrs by MTT assay; assay type: functional, cell-based; conditions: U-937, 48 h
[6] = tested on: HCT-116; assay: Antiproliferative activity against human HCT116 cells after 48 hrs by MTT assay; assay type: functional, cell-based; conditions: HCT-116, 48 h
[7] = biological target: T2, DNA topoisomerase 1 (Homo sapiens) (UniProt P11387); assay: Inhibition of human topoisomerase 1 assessed as reduction in supercoiled pBR322 plasmid DNA relaxation at 100 uM after 10 to 15 mins by ethidium bromide staining based agarose gel electrophoresis; method in brief: as §1
T2 sequence (whole entry): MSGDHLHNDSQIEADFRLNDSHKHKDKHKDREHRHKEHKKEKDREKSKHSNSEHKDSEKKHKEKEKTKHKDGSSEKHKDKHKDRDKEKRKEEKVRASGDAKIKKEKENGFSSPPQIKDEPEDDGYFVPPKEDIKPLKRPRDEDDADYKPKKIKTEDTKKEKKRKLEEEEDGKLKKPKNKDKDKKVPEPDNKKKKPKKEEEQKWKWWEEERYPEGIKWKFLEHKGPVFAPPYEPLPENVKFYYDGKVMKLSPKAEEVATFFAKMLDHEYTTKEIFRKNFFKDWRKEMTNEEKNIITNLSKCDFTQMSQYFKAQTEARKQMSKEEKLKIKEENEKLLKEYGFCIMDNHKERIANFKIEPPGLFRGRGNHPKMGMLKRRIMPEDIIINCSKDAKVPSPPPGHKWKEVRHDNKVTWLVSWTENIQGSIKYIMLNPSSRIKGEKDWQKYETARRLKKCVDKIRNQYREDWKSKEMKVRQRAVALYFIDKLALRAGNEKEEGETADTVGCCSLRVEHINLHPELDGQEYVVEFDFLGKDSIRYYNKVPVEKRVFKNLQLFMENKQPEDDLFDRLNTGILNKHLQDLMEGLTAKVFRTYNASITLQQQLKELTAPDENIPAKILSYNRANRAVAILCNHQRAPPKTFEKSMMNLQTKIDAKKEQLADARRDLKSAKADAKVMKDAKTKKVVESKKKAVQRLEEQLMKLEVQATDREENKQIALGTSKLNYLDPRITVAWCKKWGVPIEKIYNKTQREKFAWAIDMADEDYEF

[8] = tested on: Calf thymus DNA; assay: Binding affinity to calf thymus DNA by fluorescence emission spectral analysis; assay type: nucleic-acid assay; conditions: Bos taurus
[9] = tested on: Calf thymus DNA; assay: Binding affinity to calf thymus DNA by UV-Vis absorption spectral analysis; assay type: nucleic-acid assay; conditions: Bos taurus
Method in brief: (§2)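 Compound held at 10 μM and titrated with increasing calf thymus DNA in Tris-HCl buffer (pH 7.4). UV–visible absorption spectra recorded, and absorbance changes plotted against DNA concentration.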

[10] = tested on: U-937; assay: Induction of apoptosis in human U937 cells assessed as increase in cleaved caspase 8 levels up to 2.5 uM after 36 hrs by Western blot analysis; assay type: functional, cell-based
Method in brief: (§3)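 U937 cells exposed to 0, 0.1, 0.5, 1 and 2.5 μM for 36 h. Cells lysed at 0 °C for 0.5 h, protein measured by BCA, and lysates run on 12% SDS-PAGE and transferred to PVDF. Blocking in 5% milk, primary antibodies (1:1000) at 4 °C overnight, HRP secondary for 2 h, ECL detection.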

[11] = tested on: U-937; assay: Induction of apoptosis in human U937 cells assessed as increase in cleaved caspase 7 levels up to 2.5 uM after 36 hrs by Western blot analysis; assay type: functional, cell-based; method in brief: as §3
[12] = tested on: U-937; assay: Induction of apoptosis in human U937 cells assessed as increase in cleaved caspase 9 levels up to 2.5 uM after 36 hrs by Western blot analysis; assay type: functional, cell-based; method in brief: as §3
[13] = tested on: Calf thymus DNA; assay: Binding affinity to calf thymus DNA assessed as assessed as bathochromic shift at 10 uM by UV-Vis absorption spectral analysis; assay type: nucleic-acid assay; conditions: Bos taurus; method in brief: as §2
[14] = tested on: Calf thymus DNA; assay: Binding affinity to calf thymus DNA assessed as maximum absorption peak at 10 uM by UV-Vis absorption spectral analysis; assay type: nucleic-acid assay; conditions: Bos taurus; method in brief: as §2
[15] = tested on: U-937; assay: Induction of apoptosis in human U937 cells assessed as increase in cleaved caspase 3 levels up to 2.5 uM after 36 hrs by Western blot analysis; assay type: functional, cell-based; method in brief: as §3

IC50 [1] [nM]	IC50 [2] [nM]	IC50 [3] [nM]	inhibition [4]	IC50 [5] [nM]	SMILES	other results
4930					O=C(CCCCCCC(=O)Nc1ccccc1)NO [VORINOSTAT]	
	8.2	2.6	Active	1340	O=C(CCCCCn1cc(-c2ccc(Nc3c4ccccc4nc4ccccc34)cc2)nn1)NO	
	224	13.3	Active	2940	COc1ccc2nc3cc(Cl)ccc3c(Nc3cccc(-c4cn(CCCCCC(=O)NO)nn4)c3)c2c1	
	306	29	Active	3550	COc1ccc2nc3cc(Cl)ccc3c(Nc3ccc(-c4cn(CCCCCC(=O)NO)nn4)cc3)c2c1	
	14.1	3.4	Active	2670	O=C(CCCCCn1cc(-c2cccc(Nc3c4ccccc4nc4ccccc34)c2)nn1)NO	
	66.2	80.8	Active	1120	COc1ccc2nc3cc(Cl)ccc3c(Nc3ccc(CCC(=O)NO)cc3)c2c1	
				3870	COC(=O)CCc1ccc(Nc2c3ccccc3nc3ccccc23)cc1	
29100	134	99.3	Active	750	O=C(CCc1ccc(Nc2c3ccccc3nc3ccccc23)cc1)NO	IC50 [6]: 1880 nM; inhibition [7]: Active
7090	3.9	2.9	Active	900	O=C(CCCCCCn1cc(-c2ccc(Nc3c4ccccc4nc4ccccc34)cc2)nn1)NO	Kq [8]: 1.56 ×10⁵ /M; Kb [9]: 1.67 ×10⁵ /M; Activity [10]: Active; IC50 [6]: 2110 nM; Activity [11]: Active; Activity [12]: Active; Activity [13]: Active; Activity [14]: 430 nm; Activity [15]: Active
				21400	O=C(CCCCCCn1cc(-c2ccc(Nc3c4ccccc4nc4ccccc34)cc2)nn1)NOC1CCCCO1 (configuration not stated)	
	5.1	5	Active	1240	O=C(CCCCCCn1cc(-c2cccc(Nc3c4ccccc4nc4ccccc34)c2)nn1)NO	
10000			Active		COc1cc(NS(C)(=O)=O)ccc1Nc1c2ccccc2nc2ccccc12 [AMSACRINE]	Kb [9]: 1.36 ×10⁵ /M; IC50 [6]: < 1000 nM
